# Like-named read-outs stand apart in the source and are kept apart here.
# What was measured:
# [1] = tested on: DA turnover in the rat striatum; test: In vivo DA turnover and serotonin biomarkers in the rat striatum
# C57BL/6J mice [2] = test: Food intake in the mouse; format: in vivo
# Method in brief: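 C57BL/6J mice (24–26 g) single-housed on a reversed 12 h/12 h cycle, lights off at 9:00 a.m. Test compound given p.o. (vehicle 1% methylcellulose in water, 10 ml/kg) or i.p. 15 min before lights-off. Food consumption recorded at 1:00 p.m., 4 h after lights-off. 8 mice per group.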
# [3] = biological target: human H3 histamine receptor (Homo sapiens, UniProt Q9Y5N1); test: [35S]-GTPγS functional binding assay on the H3 histamine receptor; format: biochemical
# human NET (SLC6A2) = human NET (SLC6A2) (Homo sapiens, UniProt P23975); test: fluorescence-based neurotransmitter transporter uptake assay, NET; format: cell-based
# male Wistar rats = test: Behavioral drug sensitization in the rat; format: in vivo
# Method in brief: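 Male Wistar rats (240–270 g) habituated 1 h in the test room before each daily session. Dosed p.o. (vehicle 1% methylcellulose, 4 ml/kg) or i.p. (saline) immediately before placement in the same dim (5 lux) 76×76 cm open field. Five sessions between 1 and 5 p.m. on 5 successive days. Locomotion video-tracked for 40 min. n=5–6. ANOVA/Fisher's LSD versus vehicle; paired t test versus day 1.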
# [4] = for Brain AUC0-8h / Brain C max / Brain C max (molar): 10 mg/kg, p.o., male Swiss mice; for Brain C max at pharmacologically active doses / Brain C max at pharmacologically active doses (molar): male, Swiss, mouse, in vivo, po
# [5] = tested on: tele-methylhistamine in the brain of mice; settings: cited from earlier work
# in vivo = settings: male, Swiss, mouse, po, 10 mg/kg
# human DAT (SLC6A3) = human DAT (SLC6A3) (Homo sapiens, UniProt Q01959); test: cell-based
# human SERT (SLC6A4) = human SERT (SLC6A4) (Homo sapiens, UniProt P31645); test: cell-based; format: cell-based
# C57BL/6J mice [6] = test: Spontaneous locomotor activity in the mouse; format: in vivo; settings: p.o.
# C57BL/6J mice [7] = test: Effect of pitolisant on solriamfetol- or modafinil-induced locomotor activity; format: in vivo, mouse; settings: pitolisant 20 mg/kg, p.o.
# [8] = 10 mg/kg, p.o., male Swiss mice, ref Ligneau et al. 29, cited from earlier work
# [9] = tested on: extracellular DA in the rat nucleus accumbens; settings: cited from earlier work
# [10] = cited from earlier work
# [11] = tested on: extracellular DA in the rat nucleus accumbens; test: In vivo microdialysis in the rat nucleus accumbens; settings: p.o.
# Method in brief: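 Under chloral hydrate (400 mg/kg i.p.), rats received a stereotaxic guide cannula in nucleus accumbens (AP +1.2 mm from bregma, […], DV −5.8 mm from dura). Recovery ≥5 days, single-housed. In freely moving rats, extracellular DA sampled via a 2-mm microdialysis probe after oral test compound or vehicle (1% methylcellulose in water, 5 ml/kg). n=5–8. ANOVA/Dunnett versus vehicle.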
# [12] = tested on: tele-methylhistamine in the brain of mice; test: Assay of tele-methylhistamine in the brain of mice; format: in vivo, mouse; settings: 30 and 100 mg/kg, p.o., 90 min after treatment
# Method in brief: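 Male OF1 mice (22–25 g) fasted 16 h, then dosed orally with test compound or vehicle (1% methylcellulose in water, 10 ml/kg). Killed 90 min later. Brain homogenised in 10 volumes ice-cold 0.4 N perchloric acid and centrifuged 2000 g, 30 min, 4℃. Supernatant stored at −20℃. Tele-methylhistamine measured by enzyme immunoassay.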
# [13] = D-amphetamine i.p., dose and time not given
# [14] = 64 mg/kg, i.p., fifth day of repeated administration
# Sequence of human NET (SLC6A2) (P23975 1-628 isoform P23975-2): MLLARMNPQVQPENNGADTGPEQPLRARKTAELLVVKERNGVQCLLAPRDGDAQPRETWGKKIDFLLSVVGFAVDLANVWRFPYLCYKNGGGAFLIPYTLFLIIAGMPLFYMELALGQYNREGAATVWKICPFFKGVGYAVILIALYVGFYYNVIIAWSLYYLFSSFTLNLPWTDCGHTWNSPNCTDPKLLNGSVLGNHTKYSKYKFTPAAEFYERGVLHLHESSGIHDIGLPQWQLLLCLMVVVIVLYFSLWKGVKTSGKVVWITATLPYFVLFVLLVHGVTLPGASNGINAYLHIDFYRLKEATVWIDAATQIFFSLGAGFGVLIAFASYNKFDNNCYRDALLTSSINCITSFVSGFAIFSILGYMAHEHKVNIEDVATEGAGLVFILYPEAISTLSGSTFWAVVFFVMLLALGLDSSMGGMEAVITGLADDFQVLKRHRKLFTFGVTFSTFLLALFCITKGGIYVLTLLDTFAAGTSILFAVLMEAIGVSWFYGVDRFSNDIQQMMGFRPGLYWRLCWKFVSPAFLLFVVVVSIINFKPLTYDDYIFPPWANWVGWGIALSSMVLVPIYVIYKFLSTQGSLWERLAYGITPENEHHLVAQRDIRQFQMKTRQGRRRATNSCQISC
# Sequence of human SERT (SLC6A4) (P31645 whole entry): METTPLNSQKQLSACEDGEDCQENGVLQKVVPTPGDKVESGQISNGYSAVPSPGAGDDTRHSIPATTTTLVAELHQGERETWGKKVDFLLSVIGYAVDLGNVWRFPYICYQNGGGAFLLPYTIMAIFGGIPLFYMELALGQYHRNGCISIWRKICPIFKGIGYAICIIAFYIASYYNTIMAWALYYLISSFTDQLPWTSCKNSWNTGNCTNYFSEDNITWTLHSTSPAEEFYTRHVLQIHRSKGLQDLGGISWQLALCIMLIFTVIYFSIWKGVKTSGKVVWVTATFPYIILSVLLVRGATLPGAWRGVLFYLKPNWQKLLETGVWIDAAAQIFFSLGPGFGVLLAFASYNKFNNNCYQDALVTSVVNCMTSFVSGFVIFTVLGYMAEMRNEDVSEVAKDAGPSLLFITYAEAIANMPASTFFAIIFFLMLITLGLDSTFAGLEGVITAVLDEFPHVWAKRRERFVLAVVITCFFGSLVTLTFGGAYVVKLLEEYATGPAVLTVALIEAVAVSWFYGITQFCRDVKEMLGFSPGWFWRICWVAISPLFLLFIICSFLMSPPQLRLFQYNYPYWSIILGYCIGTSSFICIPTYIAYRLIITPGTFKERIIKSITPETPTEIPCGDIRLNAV
# Sequence of human H3 histamine receptor (Q9Y5N1 whole entry): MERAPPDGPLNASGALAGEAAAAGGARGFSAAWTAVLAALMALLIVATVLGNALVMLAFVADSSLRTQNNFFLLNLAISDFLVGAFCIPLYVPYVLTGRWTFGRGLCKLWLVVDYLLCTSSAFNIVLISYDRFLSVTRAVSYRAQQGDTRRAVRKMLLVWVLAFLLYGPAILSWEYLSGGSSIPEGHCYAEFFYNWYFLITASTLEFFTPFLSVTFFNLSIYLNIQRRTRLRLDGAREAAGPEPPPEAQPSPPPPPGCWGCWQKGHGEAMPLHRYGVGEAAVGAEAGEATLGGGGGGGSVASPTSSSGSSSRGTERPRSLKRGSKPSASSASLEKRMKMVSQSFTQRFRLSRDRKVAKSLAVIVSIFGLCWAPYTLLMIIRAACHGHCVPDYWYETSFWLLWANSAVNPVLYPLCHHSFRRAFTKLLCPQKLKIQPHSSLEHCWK
# Sequence of human DAT (SLC6A3) (Q01959 whole entry): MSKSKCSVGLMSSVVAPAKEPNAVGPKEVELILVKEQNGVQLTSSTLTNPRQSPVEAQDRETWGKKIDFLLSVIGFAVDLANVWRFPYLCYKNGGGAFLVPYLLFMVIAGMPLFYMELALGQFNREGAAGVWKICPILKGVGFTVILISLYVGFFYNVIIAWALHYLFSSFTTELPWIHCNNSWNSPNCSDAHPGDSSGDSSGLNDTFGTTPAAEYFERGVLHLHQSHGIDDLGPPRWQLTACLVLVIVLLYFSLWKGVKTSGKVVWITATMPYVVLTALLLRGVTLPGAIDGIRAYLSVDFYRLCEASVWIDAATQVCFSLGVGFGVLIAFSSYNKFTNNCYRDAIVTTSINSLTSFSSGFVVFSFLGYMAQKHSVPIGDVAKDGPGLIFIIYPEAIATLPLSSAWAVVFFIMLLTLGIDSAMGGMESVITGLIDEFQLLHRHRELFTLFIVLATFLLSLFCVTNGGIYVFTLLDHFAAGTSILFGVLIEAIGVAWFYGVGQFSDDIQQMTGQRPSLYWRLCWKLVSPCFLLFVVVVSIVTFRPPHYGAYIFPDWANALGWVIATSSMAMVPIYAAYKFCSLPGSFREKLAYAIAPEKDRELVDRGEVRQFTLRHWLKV
compound,measurement,setting,value
C[C@H](N)Cc1ccccc1 [D‐amphetamine],change of DA in the rat striatum,[1]; [13],+25%
same,change of DOPAC in the rat striatum,[1]; [13],−15%
same,decrease in food consumption compared with controls (4 h),"C57BL/6J mice [2]; 3 mg/kg, i.p.",56%
NC(=O)C[S+]([O-])C(c1ccccc1)c1ccccc1 (stereo not drawn) [Modafinil],Kb,[3],> 10 µM
same,Ki,human NET (SLC6A2),> 10 µM
same,hNET Ki,"human NET (SLC6A2); CHO cells expressing human NET, Ki from IC50 by Cheng-Prusoff",inactive
same,increase of rat locomotor activity versus controls,"male Wistar rats; 64 mg/kg, i.p., acute administration (day 1)",+145%
same,increase of rat locomotor activity versus control rats,male Wistar rats; [14],419%
same,increase of rat locomotor activity versus same treated rats at day 1,male Wistar rats; [14],53%
same,reduction in food intake (4 h),"C57BL/6J mice [2]; 64 mg/kg, p.o.",40%
same,reduction in food intake (4 h),"C57BL/6J mice [2]; 96 mg/kg, p.o.",76%
same,reduction in food intake (4 h),"C57BL/6J mice [2]; 128 mg/kg, p.o.",96%
same,Brain AUC0-8h,[4],2298 ng·h/g
same,Brain C max,[4],965 ± 156 ng/g
same,Brain C max (molar),[4],3.5 µM
same,Brain C max at pharmacologically active doses,[4],6000-12 000
same,Brain C max at pharmacologically active doses (molar),[4],22–45 µM
same,potency in enhancing brain tele-methylhistamine level compared with pitolisant,[5]; mice,less potent
same,AUC(0-t),in vivo,2160 ng·h/mL
same,Kp,in vivo,1.1
"Cl.Clc1ccc(CCCOCCCN2CCCCC2)cc1 [Pitolisant, 1‐{3‐[3‐(4‐Chlorophenyl)propoxy]propyl}piperidine, hydrochloride]",Ki,human DAT (SLC6A3),4.1 µM
same,Ki,human NET (SLC6A2),2.5 µM
same,Ki,human SERT (SLC6A4),5.79 µM
same,effect on cumulative locomotor activity over 5.5 h post-dosing,C57BL/6J mice [6]; 10 and 20 mg/kg,no significant effect
same,reduction of modafinil-induced hyperlocomotion,C57BL/6J mice [7]; modafinil 64 mg/kg,58%
same,effect on modafinil-induced hyperlocomotion,C57BL/6J mice [7]; modafinil 128 mg/kg,not further reduced
same,effect on solriamfetol-induced hyperlocomotion,C57BL/6J mice [7]; solriamfetol 30 mg/kg,fully normalized
same,reduction of solriamfetol-induced hyperlocomotion,C57BL/6J mice [7]; solriamfetol 100 mg/kg,68%
same,locomotor effect in rats,"male Wistar rats; 10 mg/kg, i.p., acute or after 5-day-repeated administrations",no hyperlocomotion effects
same,effect on food intake during the initial 4 h of the night phase,"C57BL/6J mice [2]; 10 and 20 mg/kg, p.o.",did not modify
same,Brain C max at pharmacologically active doses,[4],10 000-20 000
same,Brain C max at pharmacologically active doses (molar),[4],35–70 µM
same,Brain/plasma AUC ratio,[8]; AUC0-8h,23.5
same,Brain AUC0-8h,[8],34 686 ng/g × h
same,Brain C max (molar),[8],35 µM
same,Brain T max,[8],30 min
same,Plasma AUC0-8h,[8],1475 ng·h/mL
same,Plasma C max,[8],441 ± 69 ng/mL
same,Plasma T max,[8],30 min
same,effect on levels of extracellular DA in the rat nucleus accumbens,[9],no effect
same,"ED50, enhancement of brain tele-methylhistamine level","[5]; p.o., in mice",1.6 mg/kg
same,plasma exposure (C max) in human at therapeutic dose,[10]; at 40 mg,~ 36 ng/ml
NC(=O)OC[C@H](N)Cc1ccccc1 [Solriamfetol],Kb,[3],> 10 µM
same,Ki,human DAT (SLC6A3),2.4 µM
same,Ki,human NET (SLC6A2),4.8 µM
same,Ki,human SERT (SLC6A4),> 10 µM
same,hSERT Ki,"human SERT (SLC6A4); HEK293 cells expressing human SERT, Ki from IC50 by Cheng-Prusoff",inactive
same,change of DOPAC in the rat striatum,"[1]; 30 mg/kg, p.o., 60 min",−11%
same,"effect on DOPAC/DA ratio relative to that of D-amphetamine (2 mg/kg, i.p.)","[1]; 30 mg/kg, p.o., 60 min",about 50%
same,change of DA in the rat striatum,"[1]; 30 mg/kg, p.o., 60 min, not significant",+4%
same,decrease in the DOPAC/DA ratio in the rat striatum,"[1]; 30 mg/kg, p.o., 60 min after the dose",14%
same,effect on 5-HIAA/5-HT ratio in the rat striatum,"[1]; 3 and 30 mg/kg, p.o., 60 min after dosage",No effect
same,effect on extracellular levels of DA in the nucleus accumbens,[11]; 30 mg/kg,no effects
same,increase of extracellular levels of DA in the nucleus accumbens,"[11]; 100 mg/kg, 30 min after administration",+138 % of basal levels
same,"AUC of extracellular DA (% basal dopamine level), enhancement","[11]; 100 mg/kg, 90 min (1.5 h) post-administration period",123%
same,effect on tele-methylhistamine levels in the brain of mice,[12],no significant effect
same,effect on tele-methylhistamine levels in the brain of mice,[12]; listed as solriamfetol,no effect
same,effect on cumulative locomotor activity over 5.5 h post-dosing,C57BL/6J mice [6]; 30 mg/kg,no effect
same,locomotor effect in rats,"male Wistar rats; 60 mg/kg, p.o., over the 5-day repeated administration period",no significant locomotion effect
same,locomotor effect in rats,"male Wistar rats; 100 mg/kg, p.o., acute",no acute effects
same,increase of rat locomotor activity versus controls,"male Wistar rats; 100 mg/kg, p.o., day 5",185%
same,increase of rat locomotor activity versus same treated rats at day 1,"male Wistar rats; 100 mg/kg, p.o., day 5",106%
same,inhibition of food intake (4 h),"C57BL/6J mice [2]; 30 mg/kg, p.o.",25%
same,inhibition of food intake (4 h),"C57BL/6J mice [2]; 100 mg/kg, p.o.",40%
same,Brain AUC0-8h,[4],10 990 ng/g × h
same,Brain C max,[4],3935 ± 452 ng/g
same,Brain C max (molar),[4],20 µM
same,Brain C max at pharmacologically active doses,[4],12 000-40 000
same,Brain C max at pharmacologically active doses (molar),[4],60–200 µM
same,plasma exposure (C max) in human at therapeutic dose,[10]; at 150 mg,~ 820 ng/ml
same,AUC(0-t),in vivo,1150 ng·h/mL
same,Kp,in vivo,9.6

# Reference: article PMC8381683 (Pharmacology Research & Perspectives, 2021)
